Data on 13 compounds can be found in ChEMBL document CHEMBL1122290, “N-(substituted-phenyl)-D-glycopyranosylamines and their O-acetyl derivatives as potential modifiers of the formation of glycosaminoglycans” (1983).

The subject of the assay is B16. Nature of the assay: In vitro compound's ability to inhibit the replication of cultured B16 melanoma cells. The assay is classed as functional. To be noted: Mus musculus, read-out: ID50 (the source's name). Summed up:
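B16/F10 melanoma cells, kept as monolayers at 37 °C in Eagle's MEM with Hanks' salts plus 10% fetal calf serum, were seeded from exponential growth at 1.5 to 3 × 10⁵ cells per 25-cm² flask. Compound (0.1 μM–0.1 mM) was added at seeding. After 72 h, cells were trypsinized and counted electronically. ID50 was read graphically from at least two replicate experiments.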

For the compound `O=C(O)c1ccc(N[C@@H]2O[C@H](CO)[C@@H](O)[C@H](O)[C@H]2O)cc1`, the IC50 is 100 µM.

Consider `CC1O[C@@H](Nc2ccc(C(=O)O)cc2)[C@@H](O)C(O)[C@H]1O` (stereo partly drawn), for which the IC50 was 37 µM. With `O=C(O)c1ccc(N[C@@H]2OC[C@@H](O)C(O)[C@@H]2O)cc1` (stereo partly drawn) the figure was 38 µM; with `O=C(O)c1ccc(N[C@@H]2OC[C@@H](O)C(O)[C@H]2O)cc1` (stereo partly drawn), 100 µM. With `CC(=O)OCC1O[C@@H](Nc2ccc(C(=O)OC(C)=O)cc2)[C@H](OC(C)=O)C(OC(C)=O)[C@@H]1OC(C)=O` (stereo partly drawn) the figure was 25 µM.

Turning to `CC(=O)OCC1O[C@@H](Nc2ccc(C(=O)O)cc2)[C@@H](OC(C)=O)C(OC(C)=O)[C@@H]1OC(C)=O` (stereo partly drawn), the IC50 was determined as 18 µM.

Consider `CC(=O)OC(=O)c1ccc(N[C@@H]2OC[C@@H](OC(C)=O)C(OC(C)=O)[C@@H]2OC(C)=O)cc1` (stereo partly drawn), for which the IC50 came out at 25 µM. With `CC(=O)OCC1O[C@@H](Nc2ccc(C(=O)O)cc2)[C@@H](OC(C)=O)C(OC(C)=O)[C@H]1OC(C)=O` (stereo partly drawn) the figure was 49 µM; with `CC(=O)OC1[C@@H](OC(C)=O)CO[C@@H](Nc2ccc(C(=O)O)cc2)[C@@H]1OC(C)=O` (stereo partly drawn), 4 µM; with `O=C(O)c1ccc(N[C@@H]2O[C@H](CO)[C@@H](O)[C@H](O)[C@@H]2O)cc1`, 39 µM. In the case of `O=C(O)c1ccc(N[C@@H]2O[C@H](CO)[C@H](O)[C@H](O)[C@H]2O)cc1` it was 30 µM. With `O=C(O)c1ccc(N[C@@H]2OC(CO)[C@@H](O)C(O)[C@@H]2O)cc1` (stereo partly drawn) the figure was 100 µM; with `CC(=O)OC1[C@@H](OC(C)=O)C(C)O[C@@H](Nc2ccc(C(=O)O)cc2)[C@H]1OC(C)=O` (stereo partly drawn), 20 µM.
